Data as given in PMC11168086 (RSC Advances, 2024).
≈ marks a conversion by molar mass, not a printed value.

Assays:
[1] = system: MDA-MB-231 (breast cancer) cells; test: MTT antiproliferative assay, MDA-MB-231; format: cell-based, human; conditions: for IC50: Homo sapiens, MDA-MB-231, 72 h, MDA-MB-231, MTT, 72 h; for Lipophilic efficiency (LipE = pIC50 – logP): MDA-MB-231
How it was run: (§1)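 Cells from ECACC were grown in MEM with 10% FBS, non-essential amino acids and penicillin-streptomycin, at 37 °C and 5% CO2. Cells were seeded at 5000 per well, left overnight, then exposed to test compound 72 h. MTT was added for 4 h, and formazan was dissolved in DMSO (60 min, 37 °C) and read at 545 nm. Compounds giving >50% inhibition at 10 μM were rerun over 0.1–30 μM for IC50. Two independent experiments used five wells each, with cisplatin as positive control.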

[2] = system: MCF7 (breast cancer) cells; test: MTT antiproliferative assay, MCF7; format: cell-based, human; conditions: for IC50: MCF-7, MTT, 72 h; for Lipophilic efficiency (LipE = pIC50 – logP): MCF-7
How it was run: as §1

[3] = system: HeLa (cervical cancers) cells; test: MTT antiproliferative assay, HeLa; format: cell-based, human; conditions: for IC50: Homo sapiens, 72 h
How it was run: as §1

[4] = Kinetic aqueous solubility; format: physicochemical; conditions: PBS buffer, pH 7.4, aqueous buffer, kinetic from dmso stock
How it was run: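 10 mM DMSO stocks were diluted into PBS pH 7.4 to a 500 μM target and shaken 2 h at room temperature. Samples were vacuum-filtered, diluted with acetonitrile to prevent precipitation, and scanned by UV-vis over 250–500 nm. Concentration was derived from a 3-point calibration at each compound's λmax.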

[5] = Intestinal-specific PAMPA; format: in vitro ADME; conditions: pH 6.5
How it was run: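 Donor solutions at nominal 500 μM came from 10 mM DMSO stocks diluted in phosphate donor buffer, pH 6.5. The acceptor buffer held 5% DMSO. The membrane was phosphatidylcholine plus cholesterol in chloroform/dodecane/hexane (5:25:70 v/v). Plates were incubated 4 h at 37 °C, covered. Acceptor UV-vis absorbance was read over 250–500 nm. Pa was calculated by the Wohnsland–Faller equation from acceptor versus equilibrium absorbance at λmax.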

[6] = system: A2780 (ovarian cancer) cells; test: MTT antiproliferative assay, A2780; format: cell-based, human; conditions: for Lipophilic efficiency (LipE = pIC50 – logP): A2780; for IC50: Homo sapiens, A2780, 72 h
How it was run: as §1

Row | Structure (SMILES) | IC50 [1] [µM] | IC50 ([2]; Homo sapiens, MCF7, 72 h) [µM] | IC50 [3] [µM] | solubility kinetic at 2 h [4] [µM] | Papp at 4 h, 500 μM [5] [×10⁻⁶ cm/s] | IC50 [6] [µM] | IC50 [2] [µM] | Lipophilic efficiency (LipE = pIC50 – logP) [1] | Lipophilic efficiency (LipE = pIC50 – logP) [2] | Lipophilic efficiency (LipE = pIC50 – logP) [3] | Lipophilic efficiency (LipE = pIC50 – logP) [6]
1 | COc1ccc(CNC[C@@](C)(O)[C@@H]2CC[C@@H](C)C[C@H]2OCc2ccccc2)cc1 [Compound 10a] | 5.7 | 1.9 | 4.3 | 25.7 ± 1 (≈ 10.2 µg/mL) | 20.6 ± 1.4 | 7.3 |  | −0.15 | 0.32 | −0.03 | −0.25
2 | C=C(C)[C@@H]1CC[C@@H](C)C[C@H]1OCc1ccc(OC)cc1 [Compound 2c] |  |  |  | 247 ± 2.8 (≈ 67.8 µg/mL) | 26.1 ± 5.4 |  |  |  |  |  | 
3 | C=C(COCc1ccccc1)[C@@H]1CC[C@@H](C)C[C@H]1OCc1ccccc1 [Compound 30a] |  |  |  | 40.8 ± 5 (≈ 14.3 µg/mL) |  |  |  |  |  |  | 
4 | C[C@@H]1CC[C@@H]([C@](C)(O)Cn2ccnc2)[C@H](OCc2ccccc2)C1 [Compound 14a] |  |  | 24.5 | 4.1 ± 0.7 (≈ 1.35 µg/mL) |  |  |  |  |  |  | 
5 | COc1ccccc1CNC[C@@](C)(O)[C@@H]1CC[C@@H](C)C[C@H]1OCc1ccccc1 [Compound 12a] | 12.8 | 4.2 | 4.6 | 270 ± 21 (≈ 107 µg/mL) | 49.2 ± 4 | 7.4 |  |  | −0.01 | −0.05 | −0.26
6 | C=C(COCc1ccc(OC)cc1)[C@@H]1CC[C@@H](C)C[C@H]1OCc1ccc(OC)cc1 [Compound 30c] |  |  | 24.7 | 31.5 ± 1.3 (≈ 12.9 µg/mL) |  |  |  |  |  |  | 
7 | C[C@@H]1CC[C@@H]([C@](C)(O)CNCc2ccccc2F)[C@H](OCc2ccccc2)C1 [Compound 9a] |  | 8.6 | 6.5 | 1.4 ± 0.02 (≈ 0.54 µg/mL) |  |  |  |  | −0.21 | −0.09 | 
8 | C=C(C)[C@@H]1CC[C@@H](C)C[C@H]1OCc1ccccc1 [Compound 2a, O-benzyl isopulegol] |  |  |  | 1.1 ± 0.01 (≈ 0.269 µg/mL) |  |  |  |  |  |  | 
9 | C[C@@H]1CC[C@@H]([C@](C)(O)Cn2cnc3ccccc32)[C@H](OCc2ccccc2)C1 [Compound 15a] | 16.7 | 7 | 11.6 | 38.7 ± 2 (≈ 14.6 µg/mL) | 39.3 ± 4.2 | 12.3 |  |  | 0.02 |  | 
10 | C[C@@H]1CC[C@@H]([C@](O)(COCc2ccccc2)Cn2ccnc2)[C@H](OCc2ccccc2)C1 [Compound 42b] |  |  |  | 5.2 ± 0.3 (≈ 2.26 µg/mL) |  |  |  |  |  |  | 
11 | C[C@@H]1CC[C@@H]([C@](C)(O)CNCc2ccc(F)cc2)[C@H](OCc2ccccc2)C1 [Compound 7a] |  | 20.3 | 24.3 | 2.5 ± 0.1 (≈ 0.964 µg/mL) |  |  |  |  |  |  | 
12 | C[C@@H]1CC[C@@H]([C@@](O)(COCc2ccccc2)Cn2ccnc2)[C@H](OCc2ccccc2)C1 [Compound 42a] |  |  |  | 7.7 ± 0.7 (≈ 3.35 µg/mL) |  |  |  |  |  |  | 
13 | C=C(C)[C@@H]1CC[C@@H](C)C[C@H]1OCc1ccc(F)cc1 [Compound 2b] |  |  |  | 90 ± 4.8 (≈ 23.6 µg/mL) | 50.7 ± 4.7 |  |  |  |  |  | 
14 | C=C(COCc1ccc(F)cc1)[C@@H]1CC[C@@H](C)C[C@H]1OCc1ccc(F)cc1 [Compound 30b] |  |  |  | 17.6 ± 0.6 (≈ 6.8 µg/mL) |  |  |  |  |  |  | 
15 | C[C@@H]1CC[C@@H]([C@](C)(O)CNCc2cccc3ccccc23)[C@H](OCc2ccccc2)C1 [Compound 13a] | 25 | 4.3 | 5.4 | 2.1 ± 0.1 (≈ 0.877 µg/mL) |  | 13.7 |  |  | −0.94 | −1.04 | 

More lines, main results first:

Row | IC50 [1] [µM] | IC50 ([2]; Homo sapiens, MCF7, 72 h) [µM] | IC50 [3] [µM] | solubility kinetic at 2 h [4] [µM] | Papp at 4 h, 500 μM [5] [×10⁻⁶ cm/s] | IC50 [6] [µM] | IC50 [2] [µM] | Structure (SMILES) | Lipophilic efficiency (LipE = pIC50 – logP) [1] | Lipophilic efficiency (LipE = pIC50 – logP) [2] | Lipophilic efficiency (LipE = pIC50 – logP) [3] | Lipophilic efficiency (LipE = pIC50 – logP) [6]
16 | 1.9 | < 1 | 2.5 | 88 ± 0.9 (≈ 47.5 µg/mL) | 29.5 ± 3.6 | 1.5 | 0.9 | COc1ccc(CNC[C@](O)(COCc2ccc(F)cc2)[C@@H]2CC[C@@H](C)C[C@H]2OCc2ccc(F)cc2)cc1 [Compound 46a] | −1.22 |  | −1.33 | −1.12
17 | 2.2 | 1.4 | 3.7 | 202 ± 1 (≈ 108 µg/mL) | 32.4 ± 7.6 | 1.6 |  | COc1ccc(COC[C@@](O)(CNCc2ccccc2)[C@@H]2CC[C@@H](C)C[C@H]2OCc2ccc(OC)cc2)cc1 [Compound 50a] | −1.01 | −0.83 | −1.23 | −0.88
18 | 1.9 | 1.6 | 2.8 | 259 ± 1.3 (≈ 143 µg/mL) | 19.7 ± 1.6 | 1.5 |  | COc1ccc(COC[C@@](O)(CNCc2ccc(F)cc2)[C@@H]2CC[C@@H](C)C[C@H]2OCc2ccc(OC)cc2)cc1 [Compound 51a] |  | −0.84 | −1.08 | −0.80
19 | 2.7 | 0.96 | 3 | 97 ± 2.8 (≈ 49.4 µg/mL) | 23.2 ± 2.7 | 2.1 |  | C[C@@H]1CC[C@@H]([C@@](O)(CNCc2ccccc2)COCc2ccc(F)cc2)[C@H](OCc2ccc(F)cc2)C1 [Compound 44b] | −1.08 | −0.63 | −1.12 | −0.97
20 | 3.4 | 2.3 | 2.8 | 3.3 ± 0.01 (≈ 1.21 µg/mL) |  | 2.6 |  | C[C@@H]1CC[C@@H]([C@](C)(O)CNCc2ccccc2)[C@H](OCc2ccccc2)C1 [Compound 6a] | 0.01 | 0.18 | 0.09 | 0.12
21 | 3.4 | 3.7 | 2.3 | 8 ± 1 (≈ 3.79 µg/mL) |  | 3.3 |  | C[C@@H]1CC[C@@H]([C@@](O)(CNCc2ccccc2)COCc2ccccc2)[C@H](OCc2ccccc2)C1 [Compound 34b] | −1.28 | −1.32 | −1.11 | −1.26
22 | 3.6 | 5.9 | 2.6 | 1 ± 0.03 (≈ 0.524 µg/mL) |  | 5 |  | C[C@@H]1CC[C@@H]([C@](O)(CNCc2cccc3ccccc23)COCc2ccccc2)[C@H](OCc2ccccc2)C1 [Compound 41a] | −2.42 | −2.64 | −2.28 | −2.57
23 | 4 | 2 | 2.6 | 2.8 ± 0.2 (≈ 1.33 µg/mL) |  | 4.1 |  | C[C@@H]1CC[C@@H]([C@](O)(CNCc2ccccc2)COCc2ccccc2)[C@H](OCc2ccccc2)C1 [Compound 34a] | −1.35 | −1.05 | −1.16 | −1.36
24 | 2.6 | 5.7 | 2.5 | 0.5 ± 0.01 (≈ 0.262 µg/mL) |  | 4.1 |  | C[C@@H]1CC[C@@H]([C@@](O)(CNCc2cccc3ccccc23)COCc2ccccc2)[C@H](OCc2ccccc2)C1 [Compound 41b] | −2.28 | −2.62 | −2.27 | −2.48
